Measured values reported in ChEMBL document CHEMBL4602736, “Progress in the Field of Aldehyde Dehydrogenase Inhibitors: Novel Imidazo[1,2-a]pyridines against the 1A Family” (ACS Med Chem Lett, 2020).
The source made the active and inactive calls. The rule behind the calls is not given here.

Columns and labels:
[1] = target: T1, Retinaldehyde dehydrogenase 3 (Homo sapiens) (UniProt P47895); assay: Inhibition of human recombinant ALDH1A3 assessed as remaining enzyme activity at 25 uM pre-incubated for 5 mins before acetaldehyde addition by continuous spectrometric assay relative to control
T1 sequence (whole entry): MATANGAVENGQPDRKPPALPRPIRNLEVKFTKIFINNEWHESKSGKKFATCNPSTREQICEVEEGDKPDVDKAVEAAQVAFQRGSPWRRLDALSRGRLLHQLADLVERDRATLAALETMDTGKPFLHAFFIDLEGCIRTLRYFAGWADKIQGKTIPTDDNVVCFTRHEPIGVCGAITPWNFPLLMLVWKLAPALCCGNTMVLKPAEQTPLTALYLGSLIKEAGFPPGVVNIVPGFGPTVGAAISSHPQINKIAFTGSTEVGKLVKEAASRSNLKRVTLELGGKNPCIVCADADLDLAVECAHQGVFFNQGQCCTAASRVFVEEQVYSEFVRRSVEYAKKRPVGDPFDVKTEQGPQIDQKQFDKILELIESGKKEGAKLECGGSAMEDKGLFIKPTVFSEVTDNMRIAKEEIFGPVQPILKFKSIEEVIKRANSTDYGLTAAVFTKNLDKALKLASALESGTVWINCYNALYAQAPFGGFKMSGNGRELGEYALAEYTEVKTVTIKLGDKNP
How it was run: (§1)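 Preliminary single-concentration screen at 25 μM against human recombinant ALDH1A1, ALDH1A2 and ALDH1A3, scored as residual enzyme activity versus control.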

[2] = target: T2, Aldehyde dehydrogenase 1A1 (Homo sapiens) (UniProt P00352); assay: Inhibition of human recombinant ALDH1A1 assessed as remaining enzyme activity at 25 uM pre-incubated for 5 mins before acetaldehyde addition by continuous spectrometric assay relative to control; how it was run: as §1
T2 sequence (whole entry): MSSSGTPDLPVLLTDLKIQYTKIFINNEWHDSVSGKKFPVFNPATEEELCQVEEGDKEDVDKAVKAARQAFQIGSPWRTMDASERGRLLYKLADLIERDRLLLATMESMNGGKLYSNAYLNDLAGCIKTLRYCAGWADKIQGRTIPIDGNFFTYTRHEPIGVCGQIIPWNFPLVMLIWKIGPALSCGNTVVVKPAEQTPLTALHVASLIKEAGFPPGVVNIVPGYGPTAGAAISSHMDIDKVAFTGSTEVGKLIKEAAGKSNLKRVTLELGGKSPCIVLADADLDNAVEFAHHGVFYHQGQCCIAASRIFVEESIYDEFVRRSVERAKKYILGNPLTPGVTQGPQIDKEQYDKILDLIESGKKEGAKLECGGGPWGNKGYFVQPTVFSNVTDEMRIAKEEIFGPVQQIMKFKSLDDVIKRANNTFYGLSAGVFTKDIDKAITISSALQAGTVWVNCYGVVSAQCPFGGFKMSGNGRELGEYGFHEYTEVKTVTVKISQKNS

[3] = target: T3, Retinal dehydrogenase 2 (Homo sapiens) (UniProt O94788); assay: Inhibition of human recombinant ALDH1A2 assessed as remaining enzyme activity at 25 uM pre-incubated for 5 mins before acetaldehyde addition by continuous spectrometric assay relative to control; how it was run: as §1
T3 sequence (whole entry): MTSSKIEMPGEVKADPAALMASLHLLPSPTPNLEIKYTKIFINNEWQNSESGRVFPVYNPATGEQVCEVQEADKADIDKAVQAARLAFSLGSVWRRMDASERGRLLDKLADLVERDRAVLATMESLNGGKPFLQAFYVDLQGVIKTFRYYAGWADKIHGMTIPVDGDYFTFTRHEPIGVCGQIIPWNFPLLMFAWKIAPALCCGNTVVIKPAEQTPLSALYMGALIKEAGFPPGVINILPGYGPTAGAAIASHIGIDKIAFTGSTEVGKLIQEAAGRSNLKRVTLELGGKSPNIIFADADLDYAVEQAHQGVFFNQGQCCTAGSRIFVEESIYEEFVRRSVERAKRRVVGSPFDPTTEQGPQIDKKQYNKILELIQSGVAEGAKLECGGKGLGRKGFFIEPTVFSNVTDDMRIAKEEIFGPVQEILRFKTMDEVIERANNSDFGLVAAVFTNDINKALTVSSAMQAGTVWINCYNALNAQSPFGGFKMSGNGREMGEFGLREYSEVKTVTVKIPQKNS

[4] = target: T4, Retinaldehyde dehydrogenase 3 (Homo sapiens, UniProt P47895); assay: Inhibition of human recombinant ALDH1A3 pre-incubated for 5 mins before acetaldehyde addition by continuous spectrometric assay relative to control
T4 sequence (P47895 whole entry): T1 sequence (whole entry)
How it was run: (§2)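 IC50 is the concentration giving 50% inhibition of the human recombinant isoform. Compounds with no significant inhibition at 25 μM were listed as not active and had no IC50 determined.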

[5] = target: T5, Aldehyde dehydrogenase 1A1 (Homo sapiens, UniProt P00352); assay: Inhibition of human recombinant ALDH1A1 pre-incubated for 5 mins before acetaldehyde addition by continuous spectrometric assay relative to control; how it was run: as §2
T5 sequence (P00352 whole entry): T2 sequence (whole entry)

Retinal dehydrogenase 2 [6] = target: T6, Retinal dehydrogenase 2 (Homo sapiens, UniProt O94788); assay: Inhibition of human recombinant ALDH1A2 pre-incubated for 5 mins before acetaldehyde addition by continuous spectrometric assay relative to control; how it was run: as §2
T6 sequence (O94788 whole entry): T3 sequence (whole entry)

Retinal dehydrogenase 2 [7] = target: T6, Retinal dehydrogenase 2; assay: Competitive inhibition of human recombinant ALDH1A2 pre-incubated for 5 mins before acetaldehyde addition by continuous spectrometric assay relative to control
[8] = target: T5, Aldehyde dehydrogenase 1A1; assay: Competitive inhibition of human recombinant ALDH1A1 pre-incubated for 5 mins before acetaldehyde addition by continuous spectrometric assay relative to control
[9] = target: T4, Retinaldehyde dehydrogenase 3; assay: Competitive inhibition of human recombinant ALDH1A3 pre-incubated for 5 mins before acetaldehyde addition by continuous spectrometric assay relative to control
U-87 MG = assay: Antiproliferative activity against human U87MG cells assessed as reduction in cell vitality at 100 nM to 10 uM incubated for 72 hrs by MTT assay; assay type: functional, cell-based; conditions: U-87MG ATCC

Row | SMILES | Activity [1] [%] | Activity [2] [%] | Activity [3] [%] | IC50 [4] [µM] | IC50 [5] | IC50 (Retinal dehydrogenase 2 [6]; read-out: IC50) [µM] | IC50 (Retinal dehydrogenase 2 [6]) | Ki (Retinal dehydrogenase 2 [7]) [µM] | Ki [8] [µM] | Ki [9] [µM] | IC50 ([5]; read-out: IC50) [µM] | Activity (U-87 MG)
1 | COc1ccc(-c2cn3cccc(-c4ccc(Cl)cc4)c3n2)cc1 | 75 to 100 | 75 to 100 | 75 to 100 |  |  |  |  |  |  |  |  | 
2 | COc1ccc(-c2cn3cccc(-c4ccc(-c5ccccc5)cc4)c3n2)cc1 | 75 to 100 | 50 to 75 | 75 to 100 |  |  |  |  |  |  |  |  | 
3 | COc1cccc(-c2cn3cccc(-c4ccc(Cl)cc4)c3n2)c1 | 50 to 75 | 75 to 100 | 50 to 75 | 4.3 | Not Active |  | Not Active |  |  |  |  | 
4 | COc1cccc(-c2cn3cccc(-c4ccc(-c5ccccc5)cc4)c3n2)c1 | 75 to 100 | 75 to 100 | 75 to 100 |  |  |  |  |  |  |  |  | 
5 | O=C(COc1ccc(-c2cccn3cc(-c4ccccc4)nc23)cc1)c1ccccc1 | 75 to 100 | 75 to 100 | 75 to 100 |  |  |  |  |  |  |  |  | 
6 | COc1ccc(-c2cn3cccc(-c4cc(OC)c(OC)c(OC)c4)c3n2)cc1 | 75 to 100 | 75 to 100 | 75 to 100 |  |  |  |  |  |  |  |  | 
7 | COc1ccc(-c2cn3cccc(-c4cc(OC)cc(OC)c4)c3n2)cc1 | 75 to 100 | 75 to 100 | 75 to 100 |  |  |  |  |  |  |  |  | 
8 | COc1cccc(-c2cn3cccc(-c4ccc(F)cc4)c3n2)c1 | 50 to 75 | 75 to 100 | 25 to 50 | 7.2 | Not Active |  | Not Active |  |  |  |  | 
9 | COc1ccc(-c2cn3cccc(-c4ccc(F)cc4)c3n2)cc1 | 75 to 100 | 75 to 100 | 75 to 100 |  |  |  |  |  |  |  |  | 
10 | COc1cccc(-c2cn3cccc(-c4cc(OC)c(OC)c(OC)c4)c3n2)c1 | 75 to 100 | 75 to 100 | 75 to 100 |  |  |  |  |  |  |  |  | 
11 | COC(=O)c1ccc(-c2cccn3cc(-c4ccc(OC)cc4)nc23)cc1 | 50 to 75 | 75 to 100 | 75 to 100 |  |  |  |  |  |  |  |  | 

Now from value to compound, other results behind:

Row | Activity [1] [%] | Activity [2] [%] | Activity [3] [%] | IC50 [4] [µM] | IC50 [5] | IC50 (Retinal dehydrogenase 2 [6]; read-out: IC50) [µM] | IC50 (Retinal dehydrogenase 2 [6]) | Ki (Retinal dehydrogenase 2 [7]) [µM] | Ki [8] [µM] | Ki [9] [µM] | IC50 ([5]; read-out: IC50) [µM] | SMILES | Activity (U-87 MG)
12 | 75 to 100 | 75 to 100 | 75 to 100 |  |  |  |  |  |  |  |  | c1ccc(-c2ccc(-c3cccn4cc(-c5ccccc5)nc34)cc2)cc1 | 
13 | 50 to 75 | 75 to 100 | 50 to 75 | 80.6 | Not Active | 61.4 |  |  |  |  |  | c1ccc(-c2cn3cccc(-c4ccccc4)c3n2)cc1 | 
14 | 50 to 75 | 75 to 100 | 75 to 100 |  |  |  |  |  |  |  |  | Cc1ccc(-c2cn3cccc(-c4ccc(Cl)cc4)c3n2)cc1 | 
15 | 25 to 50 | 75 to 100 | 25 to 50 | 6 | Not Active |  | Not Active |  |  |  |  | Fc1ccc(-c2cccn3cc(-c4ccccc4)nc23)cc1 | 
16 | 75 to 100 | 75 to 100 | 50 to 75 |  |  |  |  |  |  |  |  | Cc1ccc(-c2cn3cccc(-c4ccc(F)cc4)c3n2)cc1 | 
17 | 50 to 75 | 75 to 100 | 50 to 75 |  |  |  |  |  |  |  |  | Cc1ccc(-c2cn3cccc(-c4ccccc4)c3n2)cc1 | 
18 | 75 to 100 | 50 to 75 | 75 to 100 |  |  |  |  |  |  |  |  | CC(C)Cc1ccc(-c2cccn3cc(-c4ccccc4)nc23)cc1 | 
19 | 0 to 25 | 75 to 100 | 25 to 50 | 0.66 | Not Active |  | Not Active | 0.92 | 79.5 | 0.12 |  | COC(=O)c1ccc(-c2cccn3cc(-c4ccccc4)nc23)cc1 | 
20 | 50 to 75 | 75 to 100 | 50 to 75 | 5.5 |  | 27.6 |  | 27.6 | 168 | 8.7 | 168 | Clc1ccc(-c2cccn3cc(-c4ccccc4)nc23)cc1 | Active
